Data as given in the EternaBench riboswitch data.

System: MS2 coat protein
Test: apparent Kd, MS2 coat protein; higher = weaker binding; RNA-MaP array; FMN 200 µM where present
How it was run: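 Green signal from SNAP-549-labelled MS2 coat protein was normalised to red-channel RNA signal and to the median Fmax of control clusters. The protein was titrated from 0.7 or 1.5 nM, doubling to 3 µM, without and then with constant ligand, over designs transcribed by stalled E. coli RNA polymerase on Illumina sequencing-chip clusters, in 100 mM Tris-HCl pH 7.5, 80 mM KCl, 4 mM MgCl2, BSA, DTT, yeast tRNA and Tween-20. The apparent Kd is the median of filtered per-cluster binding-curve fits.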

[1] = designed as: OFF switch for flavin mononucleotide, no ligand
[2] = ligand present: flavin mononucleotide, designed as: OFF switch for flavin mononucleotide
[3] = designed as: ON switch for flavin mononucleotide, no ligand
[4] = ligand present: flavin mononucleotide, designed as: ON switch for flavin mononucleotide

Which “apparent Kd” value [1] does the source give for “AAUAAGUGAGGAUAUACGAAAUAAAUAAAUAAAUAAAUAAAGUAGAAGGCACAUGAGGAUCACCCAUGUAAUAA” here?
The value was 34.6 nM.

What about the “apparent Kd” value [2] of the same sequence?
The value was 29 nM.

How did the “apparent Kd” value [1] turn out when “GCACGGAGUGUAGGAUAUUAGUGCGAUUAGCACUGAGAAGGACAUGAGGAUCACCCAUGUUCCUCAAUAACAUACCUUCCGUGC” was run?
Its value is 13.8 nM.

What about the “apparent Kd” value [2] of the same sequence?
Its value is 10.6 nM.

Which “apparent Kd” value [1] does the source give for “GUACAGUAGUGAGGAUAUACGAGAUCGAUAGAUCGGCGAUCCAAUAAUACAUGAGGAUCACCCAUGUAGAAGGCACUUCUGUAC” here?
The value was 7.69 nM.

What about the “apparent Kd” value [2] of the same sequence?
The value was 113 nM.

For “UCAUUGUCAGGAUAUCUUAAUAACGGUUCACUGUUUUAUUUGGAGAAGGGACAUGAGGAUCACCCAUGUUCCUG”, which “apparent Kd” value [1] is on record?
The value was 18.3 nM.

And the “apparent Kd” value [2]?
The value was 20.8 nM.

How did the “apparent Kd” value [1] turn out when “ACAUGAGGAUCACCCAUGUAUUACAUGGUUAAGUUUAUUAACAGAAGGCGAAAUUACCACUUUUUCGAGGAUAUGUUUUCUAUA” was run?
The value was 45.1 nM.

What about the “apparent Kd” value [2] of the same sequence?
The value was 58.4 nM.

For “AUCAGCUUGACAGGAUAUGCAUGUCAACGAAAGUUGACAAUCUUAAUAACAUGAGGAUCACCCAUGUAGAAGGGUCGAGCUGAU”, which “apparent Kd” value [1] is on record?
The value was 17.4 nM.

And the “apparent Kd” value [2]?
The value was 19.9 nM.

“GUAGCAUUAAUAGGAUAUUCAUACCGGAAACGGACAUGAGGAUCACCCAUGUGGCGAAAGCCUUGGGAGAAGGUAAUAUGCUAC” was tested. Which “apparent Kd” value [3] did it give?
The value was 821 nM.

And the “apparent Kd” value [4]?
The value was 240 nM.

Which results are given for “GUCAGCUCGUGAGGAUAUACAUGUGCUGGAAACAGCAUUAAAUUUUUCACAUGAGGAUCACCCAUGUAGAAGGCACGAGCUGAU”?
apparent Kd [1]: 17.3 nM; apparent Kd [2]: 39.1 nM

“GUGCGGUCAGGAUAUGCAUGGCGGGACUUGCGUCGUGGCGUGGAGAAGGGACAUGAGGAUCACCCAUGUGGAGU” was tested. Which “apparent Kd” value [1] did it give?
The value was 76.6 nM.

What about the “apparent Kd” value [2] of the same sequence?
Its value is 45.3 nM.

Which results are given for “GAGAAGUGAGGAUAUGCUGCUCGUCACUUGCGUGAUGAGUAGCAGAAGGCACAUGAGGAUCACCCAUGUAAAGG”?
apparent Kd [1]: 133 nM; apparent Kd [2]: 244 nM

“AUUAUGUAAGGAUAUCUUACAUGUGACUUCGGUCACUGUUAAGAGAAGGUACAUGAGGAUCACCCAUGUAGAAC” was tested. Which “apparent Kd” value [1] did it give?
The value was 18.7 nM.

And the “apparent Kd” value [2]?
The value was 28.7 nM.

How did the “apparent Kd” value [1] turn out when “UAUAAGCUAGGAUAUACUAACGAAACUAAUGCAUAUAUAUAACAUGAGGAUCACCCAUGUAGAAGGAGCAGAAU” was run?
The value was 25.5 nM.

And the “apparent Kd” value [2]?
The value was 23 nM.

How did the “apparent Kd” value [1] turn out when “GCCUUAUCGGUCAGGAUAUACACCCGCCAGUUGUUGUAGAAGGGACAUGAGGAUCACCCAUGUACAUUACAUUG” was run?
Its value is 21.2 nM.

What about the “apparent Kd” value [2] of the same sequence?
Its value is 33.8 nM.

Which results are given for “UUGGACGUCGUAGGCUAUGUAGGAUAUUCCUACAUGAGGAUCACCCAUGUUGACAUGGAAGAAGGACAGAAGGACGAUGUCCAU”?
apparent Kd [3]: 173 nM; apparent Kd [4]: 4.35 nM

What does the source list for “CGCUAAUAGAACGAUUUGUGAAGACAUGAGGAUCACCCAUGUAGAAGGACAACGGAAUAAACGUUGUAGGAUAUACACUUAGCG”?
apparent Kd [1]: 18.1 nM; apparent Kd [2]: 24.4 nM

What does the source list for “CGUUUAUUUAUUGGAUUAUAUUAUGAGGAUAUCAAUAUUUAUUACAUGAGGAUCACCCAUGUUAAUGAGAAGGCAUAAUUAACG”?
apparent Kd [3]: 9.99 nM; apparent Kd [4]: 6.68 nM

How did the “apparent Kd” value [1] turn out when “CAGUACUGAGGAUAUACAUGAGGAUCACCCAUGUCCUAAAAGUAGGAUACUACUAUUAGUAGAAGGCAGUACUG” was run?
The value was 17.9 nM.

What about the “apparent Kd” value [2] of the same sequence?
The value was 190 nM.

Which results are given for “GGAAUAUUUACAGGAUAUGUUUUGUUAAGUCGAGCAGAAGGGUAGAUGUCUUACACGGUUUGUUACAUGAGGAUCACCCAUGUU”?
apparent Kd [3]: 114 nM; apparent Kd [4]: 35.1 nM

What does the source list for “AGCGGAUUGUAGAAGGGUGACAUGAGGAUCACCCAUGUUCAAAUGCGAUUUUCGGUAAUUGAUCCACAGGAUAUACUGUCCGAG”?
apparent Kd [3]: 976 nM; apparent Kd [4]: 427 nM

What does the source list for “UCGUACAUUCGAGGAUAUCGGUGAUUAAUAAUACGAGAAGGCGAUUUUAGGCAUAAAGCCUUAGACAUGAGGAUCACCCAUGUA”?
apparent Kd [3]: 89.7 nM; apparent Kd [4]: 53.7 nM

Which results are given for “UGUAACCGAGGAUAUACAUGAGGAUCACCCAUGUAAUGUAGUAUAGUGUAUGUGAGGUGUAGAAGGUGGGAUGU”?
apparent Kd [1]: 75.6 nM; apparent Kd [2]: 71.6 nM

For “UUAAUUAAUUAAUUCGUCAUUACAUGAGGAUCACCCAUGUAUAAGGAUAUGCAGUGGAAUACACUGCAGAAGGUAUACAAGACG”, which “apparent Kd” value [1] is on record?
The value was 18.4 nM.

And the “apparent Kd” value [2]?
Its value is 26.6 nM.

What does the source list for “GGUCGGAGCAGAGGAUAUACAUGAGGAUCACCCAUGUAAUAAAGUGAAGCCUGGAAACAGGCAAUGUAGAAGGCUGCUCCGACA”?
apparent Kd [1]: 10.8 nM; apparent Kd [2]: 70.6 nM

What does the source list for “AAAAAAAAAAGGCAGGAUAUUCAAAAAAAAACAUGAGGAUCACCCAUGUAAAAAAAAAAAAAAUGGAAGAAGGGCCAAAAAAAAAA”?
apparent Kd [3]: 21.1 nM; apparent Kd [4]: 22.5 nM

How did the “apparent Kd” value [3] turn out when “AAAAGACAUGAGGAUCACCCAUGUAAAAACAUAGGAGGAUAUGUCUGGAAACUAGACUGGACAGAAGGCCUUUGUC” was run?
The value was 33.3 nM.

And the “apparent Kd” value [4]?
Its value is 25 nM.

Which “apparent Kd” value [1] does the source give for “AUAAUGUAAGGAUAUCAGUCGACUAGCCUCGGCUAGUCGACUGAGAAGGUACAUGAGGAUCACCCAUGUGGUUC” here?
Its value is 1130 nM.

What about the “apparent Kd” value [2] of the same sequence?
Its value is 484 nM.

“GGUACUCAAAGAGUACCAAUACGUACAUGAGGAUCACCCAUGUAGGAUAUGCUACUCAAAGAGUAGCAGAAGGACAUGUGCCUA” was tested. Which “apparent Kd” value [1] did it give?
The value was 12.7 nM.

And the “apparent Kd” value [2]?
The value was 31 nM.

Which results are given for “CGAUAUUAUGCAGGAUAUCUUCCUUGAAUGAGGAGAGAAGGGCAUAGGGAGACAUAAGCCUUAUUACAUGAGGAUCACCCAUGU”?
apparent Kd [1]: 10.7 nM; apparent Kd [2]: 8.83 nM

Which “apparent Kd” value [2] does the source give for “GGUACUCAAAGAGUACCAAAACGAACAUGAGGAUCACCCAUGUAGGAUAUGCUACUCAAAGAGUAGCAGAAGGACAUGUGCCUA” here?
Its value is 122 nM.

For “AAGAGACAUCAGAAGGGAGCCCGAAAGCGCAGCUCAGGAUAUGAGAUCUUAUGUAGUACGACAUGAGGAUCACCCAUGUCCGCG”, which “apparent Kd” value [3] is on record?
Its value is 74.3 nM.

What about the “apparent Kd” value [4] of the same sequence?
The value was 10.2 nM.

Which “apparent Kd” value [3] does the source give for “GUUUGUUAUUAGAAGGUGCCGGCGAGAGCCGCAACAUGAGGAUCACCCAUGUGUCGGUGACGACGCAAGGAUAUGGUGGUGGAU” here?
Its value is 308 nM.

And the “apparent Kd” value [4]?
Its value is 140 nM.

For “AUGCUUAUCGAAGGAUAUGGUUACAUGAGGAUCACCCAUGUUAUGCUUGGUUACUUGUUUAGUUUCCAGAAGGUCGAUUAGUUA”, which “apparent Kd” value [1] is on record?
Its value is 46.9 nM.

And the “apparent Kd” value [2]?
Its value is 174 nM.

What does the source list for “UAAGACUAGCAUUGGUAUCUCCACAUGAGGAUCACCCAUGUUUAGGAUAUGAGCAGCAAAGCUGCUUAGAAGGAGACGCUAGUC”?
apparent Kd [1]: 7.26 nM; apparent Kd [2]: 7.21 nM

How did the “apparent Kd” value [1] turn out when “UGUCGGAGCUGAGGAUAUUACAUGAGGAUCACCCAUGUAUGAACCAAUAGCUGGAAACAGCAAUGUAAGAAGGCUGCUCCGACA” was run?
Its value is 5.65 nM.

And the “apparent Kd” value [2]?
Its value is 34.1 nM.

How did the “apparent Kd” value [1] turn out when “CGCACUGAUAGAGGAUAUGUUGUACAUGAGGAUCACCCAUGUGUUUUUGUAUCAAUAUUUGUGAAACAGAAGGCUAUUAGUGCG” was run?
Its value is 7.58 nM.

And the “apparent Kd” value [2]?
The value was 5.65 nM.

With “UGGUACUAGGGAGGAUAUGGGAAGAUACAUGAGGAUCACCCAUGUUUAAGAAUGCCGAGAGGCAAGUAGAAGGCCCUAGUACCU” as the sequence, how does the “apparent Kd” value [3] read?
Its value is 781 nM.

What about the “apparent Kd” value [4] of the same sequence?
The value was 97.5 nM.
